Data set [1] concerns Mus musculus. As to the kind of experiment: Anti-NASH activity in streptozotocin induced C57BL/6 mouse STAM model administered at 10 mg/kg, po daily for 3 weeks by hematoxylin and eosin staining analysis. Type of data set: functional, organism-based. Summed up: (§1)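 Male C57BL/6 pups given streptozotocin (200 μg per mouse) at two days old, high-fat diet from four weeks. Dosed orally once daily at 10 mg/kg from six to nine weeks of age. Liver fixed in 10% neutral buffered formalin and paraffin-embedded. 5-μm sections stained with H&E, or with Oil Red O for hepatic lipid.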

In data set [2] the test system is Mus musculus. As to the kind of experiment: Anti-NASH activity in streptozotocin induced C57BL/6 mouse STAM model assessed as reduction of liver steatosis administered at 10 mg/kg, po daily for 3 weeks by oil red O staining analysis. The format is functional, organism-based. Summed up:
as §1

Data set [3] in a line: Toxicity in streptozotocin induced C57BL/6 mouse STAM model assessed as change in body weight at 10 mg/kg, po daily for 3 weeks. Type of data set: organism-based. Conditions: in vivo, 504 h. In outline: (§2)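 In STAM mice (male C57BL/6, streptozotocin 200 μg per mouse at day 2, high-fat diet from week 4), oral dosing at 10 mg/kg once daily from six to nine weeks. Body weight recorded daily between 15:00 and 17:00. Liver, kidney and white adipose tissue weights expressed relative to body weight. Means ± SE; one-way ANOVA with Newman–Keuls test.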

The nature of data set [4]: Toxicity in streptozotocin induced C57BL/6 mouse STAM model assessed as change in liver weight at 10 mg/kg, po daily for 3 weeks. Conditions: in vivo, 504 h. The format is organism-based. In outline: as §2
Data set [5] is described as follows: Toxicity in streptozotocin induced C57BL/6 mouse STAM model assessed as change in kidney weight at 10 mg/kg, po daily for 3 weeks. Conditions: in vivo, 504 h. The format is organism-based. In outline: as §2
A short description of data set [6]: Toxicity in streptozotocin induced C57BL/6 mouse STAM model assessed as change in white adipose tissue weight at 10 mg/kg, po daily for 3 weeks. The format is organism-based. Particulars: in vivo, 504 h. Summed up:
as §2

The test system of data set [7] is Mus musculus. As to the kind of experiment: Antiinflammatory activity in streptozotocin induced C57BL/6 mouse STAM model assessed as reduction of TNF-alpha level administered at 10 mg/kg, po daily for 3 weeks. Type of data set: functional, organism-based. Summed up:
(§3)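 Streptozotocin (200 μg per mouse) given to two-day-old male C57BL/6 pups, high-fat diet from four weeks. Oral dosing at 10 mg/kg once daily for three weeks, starting at six weeks of age. Under anesthesia 500 μl blood collected and serum separated for TNF-α, ALT and glucose. Means ± SE; one-way ANOVA with Newman–Keuls test.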

For data set [8], the system named is Mus musculus. Briefly: Antiinflammatory activity in streptozotocin induced C57BL/6 mouse STAM model assessed as reduction of ALT level administered at 10 mg/kg, po daily for 3 weeks. Type of data set: functional, organism-based. Summed up:
as §3

Data set [9] has as its system Mus musculus. Briefly: Antiinflammatory activity in streptozotocin induced C57BL/6 mouse STAM model assessed as reduction of glucose level administered at 10 mg/kg, po daily for 3 weeks. The format is functional, organism-based. Summed up: as §3
The target in data set [10] is Histone-lysine N-methyltransferase EZH2 (Mus musculus) (UniProt Q61188). As to the kind of experiment: In vivo inhibition of EZH2 in streptozotocin induced C57BL/6 mouse STAM model assessed as reduction mRNA level administered at 10 mg/kg, po for 3 weeks. Type of data set: functional, organism-based. In outline: (§4)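 STAM mice: male C57BL/6 pups given streptozotocin (200 μg per mouse) at day 2, high-fat diet from week 4, oral dosing at 10 mg/kg once daily from weeks 6–9. Liver total RNA reverse transcribed. qPCR run for 40 cycles of 95 °C 15 s, 55–60 °C 15 s, 72 °C 30 s. Comparative Ct method, normalized to GAPDH/18S, compared with control group.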
Histone-lysine N-methyltransferase EZH2 (Mus musculus), sequence (Q61188 whole entry): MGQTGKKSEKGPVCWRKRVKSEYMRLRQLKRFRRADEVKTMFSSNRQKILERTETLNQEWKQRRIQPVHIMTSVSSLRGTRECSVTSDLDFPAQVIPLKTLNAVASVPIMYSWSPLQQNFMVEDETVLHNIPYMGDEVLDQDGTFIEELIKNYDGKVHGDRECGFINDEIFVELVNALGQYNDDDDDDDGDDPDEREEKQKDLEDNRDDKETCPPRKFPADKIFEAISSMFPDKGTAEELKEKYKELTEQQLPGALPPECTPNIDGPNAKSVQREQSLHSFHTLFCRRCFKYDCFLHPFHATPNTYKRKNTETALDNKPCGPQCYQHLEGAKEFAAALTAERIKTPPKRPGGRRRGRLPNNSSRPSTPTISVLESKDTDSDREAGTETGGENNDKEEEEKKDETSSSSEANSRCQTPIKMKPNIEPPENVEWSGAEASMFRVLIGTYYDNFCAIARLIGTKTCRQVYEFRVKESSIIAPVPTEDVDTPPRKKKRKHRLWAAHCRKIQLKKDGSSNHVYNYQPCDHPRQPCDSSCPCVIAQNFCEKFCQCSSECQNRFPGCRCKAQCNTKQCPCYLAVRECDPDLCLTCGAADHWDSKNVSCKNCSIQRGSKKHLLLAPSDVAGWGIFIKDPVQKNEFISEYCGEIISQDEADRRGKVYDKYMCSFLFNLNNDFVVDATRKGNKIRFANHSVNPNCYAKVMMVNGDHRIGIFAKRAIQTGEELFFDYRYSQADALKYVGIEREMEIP

Data set [11] has as its system Mus musculus. As to the kind of experiment: Antiinflammatory activity against streptozotocin induced C57BL/6 mouse STAM model assessed as increase in Runx3 mRNA expression administered at 10 mg/kg, po for 3 weeks. The format is functional, organism-based. In outline: as §4
For data set [12], the system named is Mus musculus. Briefly: Antiinflammatory activity against streptozotocin induced C57BL/6 mouse STAM model assessed as reduction of IFN-gamma expression administered at 10 mg/kg, po for 3 weeks. The format is functional, organism-based. In outline: as §4

Data on three compounds can be found in ChEMBL document CHEMBL5712915, “The Role of the Histone Methyltransferase EZH2 in Liver Inflammation and Fibrosis in STAM NASH Mice” (Biology (Basel), 2020).

Molecules are shown by their SMILES. Active and inactive are the calls of the source. No cut-off for these calls is given here.

Consider `CCCc1cc(C)[nH]c(=O)c1CNC(=O)c1cc(-c2ccc(N3CCN(C(C)C)CC3)nc2)cc2c1cnn2C(C)C`, for which the outcome in the data set on Mus musculus [1], in the data set with Mus musculus [2], in the data set on Mus musculus [7], in the data set with Mus musculus [11] and with Mus musculus [12] was Active. Besides, the Activity result in data set [3], in [4], in data set [5] and in data set [6] was “Non-Toxic” throughout. In addition, the result with Mus musculus [8] and in the data set with Mus musculus [9] was inactive. The inhibition entry in [10] was “Active”.

In the case of `CCN(c1cc(-c2ccc(CN3CCOCC3)cc2)cc(C(=O)NCc2c(C)cc(C)[nH]c2=O)c1C)C1CCOCC1` [TAZEMETOSTAT], the result with Mus musculus [1], in the data set on Mus musculus [2], with Mus musculus [11] and in the data set on Mus musculus [12] was Active. The Activity entry in data set [3], in data set [4], in data set [5] and in data set [6] was “Non-Toxic” each time. The result with Mus musculus [7], in the data set on Mus musculus [8] and in the data set on Mus musculus [9] was inactive.

As to `CC[C@H]1[C@@H](O)[C@@H]2[C@H](CC[C@]3(C)[C@@H]([C@H](C)CCC(=O)O)CC[C@@H]23)[C@@]2(C)CC[C@@H](O)C[C@@H]12`, the outcome with Mus musculus [1] and in the data set on Mus musculus [2] was Active.
